Most compounds without a hit are left out; they make up all but 1.6% or so of the library.
PLC-beta3 inh: blocks human PLC-beta3 enzyme activity; inhibition, % at 12.2 µM; Q01970; AID 720704; Purified PLC-beta3, fluorogenic substrate, fluorescence; hit rate 0.18% among 370,000; in the data active means inhibition above about 11%
HGIII-sPLA2 inh: Blocks human group III sPLA2 activity. Q9NZ20. QFRET BODIPY PC-A2 liposome hydrolysis, fluorescence. inhibition, % at 12.2 µM. hit rate 0.56% among 370,000. AID 743126;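 active means inhibition above mean plus 3 SD of compounds lying within the high and low control bounds, cut at about 19% in these data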
Target sequence (Q9NZ20 whole entry, looked up): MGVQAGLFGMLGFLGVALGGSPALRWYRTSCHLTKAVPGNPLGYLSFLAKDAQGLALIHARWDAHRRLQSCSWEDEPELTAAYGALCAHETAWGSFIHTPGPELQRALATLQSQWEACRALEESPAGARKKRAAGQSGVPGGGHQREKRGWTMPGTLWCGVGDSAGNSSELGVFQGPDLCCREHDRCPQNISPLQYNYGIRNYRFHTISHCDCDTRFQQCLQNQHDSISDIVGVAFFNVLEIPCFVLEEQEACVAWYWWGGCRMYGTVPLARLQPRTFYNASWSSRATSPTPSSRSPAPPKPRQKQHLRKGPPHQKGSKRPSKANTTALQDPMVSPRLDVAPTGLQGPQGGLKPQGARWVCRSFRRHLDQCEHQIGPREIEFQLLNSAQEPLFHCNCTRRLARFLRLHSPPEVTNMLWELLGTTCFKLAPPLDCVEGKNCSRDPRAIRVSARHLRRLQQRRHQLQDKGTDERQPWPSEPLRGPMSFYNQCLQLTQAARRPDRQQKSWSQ
proCasp7 act: counter-screen: procaspase-7 (human) activation. recombinant procaspase-7, Ac-DEVD-pNA absorbance 405 nm; D23A/D198A/D206A triple mutant, cannot self-cleave; scale: DMSO 0, 5 µM enzyme 100. activation, % at 8.5 µM. hit rate 0.093% among 330,000. AID 463210;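 active means percent activation above the screen-wide mean plus 3 SD, cut at about 25% in these data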
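Material: Procaspase-7 triple mutant (PC-7 D3A) | Quantity: 2 µM procaspase-7 mutant as dispensed | Reagent: DEVD-pNA substrate | Times: 1 h preincubation, 2 h reaction | Technique: 405 nm absorbance of p-nitroaniline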
PLC-gamma1 inh: PLC-gamma1 (human) inhibition, primary screen; inhibition, % at 12.2 µM; hit rate 0.84% among 370,000; purified PLC-gamma1, fluorogenic substrate, fluorescence; P19174
proCasp3 act: activators of human procaspase-3. recombinant procaspase-3 D3A, Ac-DEVD-pNA absorbance 405 nm. activation, % at 8.5 µM. hit rate 0.11% among 330,000. AID 463141;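 active means activation above the mean of all tested compounds plus 3 SD, cut at about 21% in these data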
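Technique: 405 nm absorbance of p-nitroaniline, reads at 0 and 120 min; Test system: Procaspase-3 D3A mutant; Incubation: 1 h enzyme-compound preincubation, then 2 h substrate reaction, 25 °C; Repeats: singlicate, each compound tested once; Benchmarks: low control DMSO wells, high control DMSO plus 5 µM PC-3 D3A.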
PLCgamma1 ctr: counter-screen for PLC-beta3 inhibitors: inhibitors of human PLC-gamma1; hit rate 3.1% among 3,300; purified PLC-gamma1, fluorogenic substrate, fluorescence; inhibition, % at 12.3 µM; shares compounds with PLC-gamma1 inh
PLCbeta3 conf: confirmation of human PLC-beta3 inhibitors; inhibition, % at 12.3 µM; shares compounds with PLC-gamma1 inh; purified PLC-beta3, fluorogenic substrate fluorescence; hit rate 1% among 3,300; in the data active means inhibition above about 11%
Numbers stand for hits; n = inactive; x = not tested or not shown. Unless noted, no stated cut-off is given here; in the data, active means inhibition above about 9.5%; inactive means the rest.

SMILES	PLC-beta3 inh	HGIII-sPLA2 inh	proCasp7 act	PLC-gamma1 inh	proCasp3 act	PLCgamma1 ctr	PLCbeta3 conf
O=C(CN1C2=NCCCN2c2ccccc21)c1ccc([N+](=O)[O-])cc1	n	n	n	9.6	n	n	n
Cc1cc(NC(=O)c2ccc3c(c2)OCO3)ccc1NC(=O)c1ccccc1	12	n	n	n	n	n	15
CCOc1ccc(C(=O)NCCC2=CCCCC2)cc1OCC	n	n	n	11	n	n	n
O=C(Nc1cccc(C(F)(F)F)c1)C1Cc2c(-c3ccccc3)ccnc2O1 (stereo unspecified)	n	n	x	n	x	x	x
CCOC(=O)N/N=C/c1ccc(Oc2ccccc2)cc1	n	n	x	9.6	x	n	n
Clc1nnc(Cl)c2c1ncn2Cc1ccccc1	n	n	n	11	n	n	n
O=C(Nc1ccc(Cl)cc1Cl)O[C@@H]1CC[C@@]23CCCN2C(=O)CCC[C@H]3C1	n	n	x	n	x	x	x
CCCCCCOc1ccc(/C(N)=N/O)cc1	n	n	n	11.6	n	n	n
CCOC(=O)C1CC2=C(CCCC2=O)NC1=O (stereo unspecified)	n	n	x	n	x	x	x
NS(=O)(=O)c1ccc(N/N=C/c2ccc(O)c(O)c2O)c([N+](=O)[O-])c1	n	n	x	12	x	n	n
COC(=O)c1cn(C)c2ccc(S(=O)(=O)N3CCCCC3)cc2c1=O	n	n	x	12	x	n	n
CCOc1ncnc2c1sc1nc3c(cc12)COC(C)(C)C3	n	n	x	10.2	x	n	n
Cc1ccc(NN2C(=O)C=C(c3ccccc3)C2=O)cc1	n	n	x	n	x	x	x
Cc1cc(C(=O)O[C@H]2[C@H](Cc3ccccc3)NS(=O)(=O)[C@H]3C[C@@H]4C=C[C@]23O4)ccc1[N+](=O)[O-]	n	n	n	n	n	x	x
O=[N+]([O-])c1ccc(NCCCN2CCC(C(O)(c3ccccc3)c3ccccc3)CC2)cc1	n	n	x	13	x	n	n
CCOC(=O)C1=CC(=O)CC(C)(C)O1	n	n	x	n	x	x	x
O=C(NCCc1ccccn1)c1ccc2nc(Cc3ccccc3F)oc2c1	n	n	n	n	n	x	x
Cc1ccc(NC(=S)NC2CC3CCC(C2)N3Cc2ccco2)cc1C (stereo unspecified)	n	n	n	13.4	n	n	n
CCc1nc(SCC(=O)NCc2ccc(F)cc2)c2c(=O)n(C)c(=O)n(C)c2n1	n	n	n	46.3	n	n	n
O=C(CCNC(=O)c1ccccc1Cl)Nc1ccc2c(c1)OCO2	n	n	n	11	n	n	n
COc1ccccc1/C=C(/C(=O)OCC(=O)NCc1ccccc1)c1ccccc1	12	n	n	13	n	n	n
CCCCc1c(O)nc(SCC(=O)N2CCOCC2)n(-c2ccc(C)cc2)c1=O	n	n	x	n	x	x	x
CCOc1ccc(Nc2nc(-c3cccnc3)cs2)cc1	n	n	n	12	n	n	n
COc1ccc(C(C(=O)Nc2ccc3c(c2)OCCO3)n2c(=O)c(-c3ccco3)nc3ccccc32)cc1 (stereo unspecified)	n	n	x	n	x	x	x
O=C(COC(=O)/C=C/c1ccccc1[N+](=O)[O-])Nc1ccc(OC(F)F)cc1	n	n	n	11	n	n	n
SMILES	PLC-beta3 inh	HGIII-sPLA2 inh	proCasp7 act	PLC-gamma1 inh	proCasp3 act	PLCgamma1 ctr	PLCbeta3 conf
Clc1cccc2sc(N3CCCCC3)nc12	n	n	n	n	n	x	x
COc1ccc(S[C@]2(C(=O)N3CCOCC3)CC(=O)N(c3ccc(OC)cc3)[C@@H]2c2ccc(OC)cc2)cc1	n	n	x	9.7	x	n	n
O=C(NC1CCCN(Cc2ccc(Cl)cc2)C1)c1ccnc(Cl)c1 (stereo unspecified)	n	n	n	11	n	n	n
Cc1ccc(SCCN2CCC(C(C)(C)C)CCC2=O)cc1 (stereo unspecified)	n	n	n	n	n	x	x
O=C1NC[C@@H](Cc2ccc(O)cc2)N(CCc2cc(C(F)(F)F)cc(C(F)(F)F)c2)C1=O	11.2	n	x	n	x	n	n
O=S(=O)(c1ccccc1)c1ccccc1/C=N\O	n	n	n	10.9	n	n	n
COc1ccccc1NC(=O)C(=N\O)/C(C)=N/O	n	n	n	11	n	n	n
CC(NC(=O)C1CCCN(S(=O)(=O)N2CCOCC2)C1)c1ccccc1 (stereo unspecified)	n	n	n	n	n	x	x
NC(=O)c1c(NC(=O)c2ccccc2C(=O)O)sc2c1CCCC2	n	n	n	n	n	x	x
CC(C)(C)c1ccc(OCCCC(=O)NNC(=O)c2ccccc2O)cc1	n	n	n	n	n	x	x
CSCCC(NC(=O)c1ccccc1Cl)C(=O)NNC(=O)c1ccccc1O (stereo unspecified)	n	n	n	n	n	x	x
Cc1nn(-c2ccc(Cl)cc2Cl)c(=O)c2ccccc12	n	n	n	n	n	x	x
N#Cc1ccc(S(=O)(=O)N2CCN(CC(=O)Nc3ccccc3C(=O)NC3CC3)CC2)cc1	n	n	n	9.7	n	n	n
COc1cc(C)c(C)cc1S(=O)(=O)N1CCN(Cc2ccc3c(c2)OCO3)CC1	10.8	n	n	10.2	n	n	n
C[C@H](CCCCC1(C)OCCO1)CCC(=O)N(c1ccccc1)c1ccccc1	n	n	x	n	x	x	x
COc1ccc(C(=O)Oc2ccc(C(C)=O)cc2)c(OC)c1	n	n	n	10.0	n	n	n
O=C1NC(c2ccc(-c3ccccc3[N+](=O)[O-])o2)C(C(=O)c2ccccc2)C(O)(C(F)(F)F)N1 (stereo unspecified)	11	n	n	n	n	n	n
CCC(C)Nc1nc2c(c(=O)[nH]c(=O)n2C)n1CCCc1ccccc1 (stereo unspecified)	n	n	n	10.2	n	n	n
CCn1c(SCc2ccccc2)nnc1C1CCN(S(=O)(=O)c2ccc(OC)cc2)CC1	n	n	n	n	n	x	x
O=C(O)c1ccccc1C(=O)Nc1ccc(S(=O)(=O)N2CCCC2)cc1	n	n	n	10	n	n	n
CCOc1ccc(Cl)cc1C(c1c(C)[nH][nH]c1=O)c1c(C)[nH][nH]c1=O	n	n	x	n	x	x	x
O=C(Cc1c(F)cccc1Cl)Nc1nccs1	n	n	n	n	n	x	x
CC(=O)Nc1ccc(CN(C)c2c(C)nc3ccc(C(=O)N4CCN(c5ccccc5)CC4)cn23)cc1	n	n	x	n	x	x	x
NS(=O)(=O)c1ccc(N/N=C/c2ccccn2)c([N+](=O)[O-])c1	n	n	n	n	n	x	x
COC(=O)c1ccc(NC(=O)CN2CCN(c3ccccc3)CC2)cc1	n	n	n	12.3	n	n	n
O=C(COC(=O)Cc1ccccc1[N+](=O)[O-])NCC1CCCCC1	n	n	n	n	n	x	x
NC(=O)C1(N2CCCCC2)CCN(C(=S)Nc2ccc(S(N)(=O)=O)cc2)CC1	n	n	n	n	n	x	x

Bioassay records (PubChem BioAssay)
